Rows were chosen to be rich in hits. Some 2.5% of all compounds tested hit in one or more screens of this group.
SENP7 inh: SENP7 protease inhibition. Q9BQF6. recombinant SENP7, Z-RLRGG-aminoluciferin luminescence, 40 min. inhibition, % at 5 µM. actives 1.5% (n = 330,000);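 active = inhibition above about 50% at the single test dose, limit read from the data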
SENP8 block-1: SENP8 (human) protease inhibition. recombinant SENP8, Nedd8 substrate fluorescence. inhibition, % at 20 µM. actives 0.64% (n = 360,000). AID 602440; in the data active = inhibition mostly above about 40%, no sharp cut-off; inactive = mostly below about 27%
SENP8 block-2: inhibitors of human SENP8 protease; Q96LD8; purified SENP8, Z-RLRGG-aminoluciferin cleavage, luminescence; inhibition, % at 10 µM; actives 1.2% (n = 330,000); AID 2540; in the data active = inhibition above about 50%
SENP1 inh: inhibitors of human SENP1 SUMO protease catalytic domain; actives 0.21% (n = 360,000); recombinant SENP1 catalytic domain, CyPet-SUMO1-YPet FRET cleavage; inhibition, % at 10 µM;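 active = inhibition at least 30% at 10 µM, raw YFP signal under a set limit, fluorescence ratio 0.5 to 1.5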
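Material: hSENP1 catalytic domain, recombinant; medium: Tris pH 8 with BME, BSA, NP40 and catalase; compound: single concentration of 10 µM compound, 0.5% DMSO final; technique: FRET read of cyan and yellow fluorescence; timing: 50 min enzyme reaction, room temperature, light-protected; reagent: SFCypet-SUMO1-SFYpet substrate at 25 nM; control set: no-enzyme low, enzyme-DMSO high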
SENP6 block: inhibitors of human SENP6 protease; AID 2599; inhibition, % at 10 µM; Recombinant SENP6 catalytic domain, aminoluciferin luminescence; Q9GZR1; actives 1.8% (n = 330,000);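 active = inhibition above about 50% at the single tested dose, limit read from the data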
Target sequence (Q9GZR1 628-1112 limits assumed): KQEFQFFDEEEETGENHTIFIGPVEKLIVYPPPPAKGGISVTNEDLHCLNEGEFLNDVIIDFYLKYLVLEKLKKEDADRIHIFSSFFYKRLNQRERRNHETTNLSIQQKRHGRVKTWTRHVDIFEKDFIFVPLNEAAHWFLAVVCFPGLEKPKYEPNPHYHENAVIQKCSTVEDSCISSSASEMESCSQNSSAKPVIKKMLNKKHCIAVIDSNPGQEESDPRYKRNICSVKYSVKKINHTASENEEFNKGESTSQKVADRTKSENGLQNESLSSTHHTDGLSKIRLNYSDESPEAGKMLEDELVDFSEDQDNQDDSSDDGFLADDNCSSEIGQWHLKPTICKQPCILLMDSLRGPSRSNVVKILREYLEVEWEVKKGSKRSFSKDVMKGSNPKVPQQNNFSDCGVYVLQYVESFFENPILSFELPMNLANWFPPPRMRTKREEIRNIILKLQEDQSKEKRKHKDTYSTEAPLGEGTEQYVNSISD
SENP8 confirm: confirmation of human SENP8 protease inhibitors; shares compounds with SENP7 inh; Recombinant SENP8, Z-RLRGG-aminoluciferin luminescence, 60 min; inhibition, % at 12.5 µM; actives 40% (n = 6,200); AID 488912;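 active = mean inhibition across replicates above about 50%, limit read from the data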
SENP6 confirm: human SENP6 inhibition, confirmed. shares compounds with SENP7 inh. recombinant SENP6, Z-RLRGG-aminoluciferin luminescence. inhibition, % at 12.5 µM. actives 58% (n = 6,200)
SENP7 conf: confirmation of human SENP7 protease inhibitors; actives 69% (n = 6,200); recombinant SENP7, Z-RLRGG-aminoluciferin luminescence, 40 min; shares compounds with SENP7 inh; inhibition, % at 12.5 µM
Casp3 select: selectivity test for SENP inhibitors: human caspase-3 inhibition; purified caspase-3, Z-DEVD-aminoluciferin luminescence, 60 min; actives 60% (n = 6,200); shares compounds with SENP7 inh; inhibition, % at 12.5 µM;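 active = mean inhibition above about 50%, limit read from the data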
Luc interf: interferes with luciferase luminescence in SENP counter-screen; shares compounds with SENP7 inh; Pre-incubated SENP8/Z-RLRGG-aminoluciferin, luciferase luminescence interference; inhibition, % at 12.5 µM; actives 39% (n = 6,200);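 active = mean inhibition above about 50% when retested at one dose, limit read from the data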
Of the large screens only hits and unclear results are named; the others gave an inactive call (follow-up assays come after a bar, where shown).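 Rule for the calls, unless noted: active = mean inhibition above about 50% in the one-dose retest (limit read from the data); inactive = the rest.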

CCn1cc(C(=O)NCCC(C)C)c(=O)c2cc(F)c(N3CCN(C)CC3)cc21	none
Oc1ccc2ccccc2c1/C=N/Nc1ccccc1	none
CC(=C/c1ccco1)/C=N/N1CCN(c2ccccc2)CC1	SENP7 inh 95.3, SENP8 block-2 92.1, SENP6 block 97.4 | SENP8 confirm inactive | SENP6 confirm 54.2 | SENP7 conf inactive | Casp3 select 68.5 | Luc interf inactive
COC(=O)c1sccc1NC(=O)c1cc2c(s1)CCCC2	SENP7 inh 56
CCC(=O)Nc1cccc2cccnc12	none
O=[N+]([O-])c1ccc(O)c(C=Nc2cccc3ccccc23)c1	SENP8 block-2 61, SENP6 block 58 | SENP8 confirm inactive | SENP6 confirm inactive | SENP7 conf inactive | Casp3 select inactive | Luc interf inactive
Nc1ccccc1-n1cccc1	none
Cc1cccc(/C(N)=N/OC(=O)c2ccc(Cl)cc2Cl)c1	SENP7 inh 98.3, SENP8 block-2 97.3, SENP6 block 94.2 | SENP8 confirm 99.1 | SENP6 confirm 100.3 | SENP7 conf 103.1 | Casp3 select 98.9 | Luc interf 95.5
Nc1nn2cc(-c3ccc(Br)cc3)nc2c2ccccc12	SENP7 inh 79, SENP8 block-2 75, SENP6 block 87
COc1ccc(C(=O)Nc2nc3ccccc3c(=O)[nH]2)cc1	SENP6 block 54 | SENP8 confirm inactive | SENP6 confirm inactive | SENP7 conf 59 | Casp3 select 72 | Luc interf inactive
Cc1ccccc1-c1nc(-c2cccnc2)no1	SENP7 inh 53.0, SENP6 block 59.9 | SENP8 confirm inactive | SENP6 confirm 60.0 | SENP7 conf 84.3 | Casp3 select 67.1 | Luc interf inactive
COc1cc(Cl)c(NC2=CC(=O)C(=O)c3ccccc32)c(OC)c1	SENP7 inh 59.8, SENP8 block-2 75.1 | SENP8 confirm inactive | SENP6 confirm 89.7 | SENP7 conf 73.8 | Casp3 select inactive | Luc interf inactive
COc1ccc(C/C(N)=N/O)cc1	none
COc1cccc(C(=O)Nc2ccc(C(F)(F)F)n(C)c2=O)c1	SENP7 inh 80, SENP8 block-2 65 | SENP8 confirm inactive | SENP6 confirm inactive | SENP7 conf 82 | Casp3 select 70 | Luc interf inactive
CCCCN(C(=O)C1CCN(C(=O)c2ccccc2C)CC1)c1c(N)n(CC(C)C)c(=O)[nH]c1=O	none (no result: SENP7 inh, SENP8 block-2, SENP6 block)
N/C(=N\OC(=O)c1ccc(Cl)cc1Cl)c1ccccc1	SENP7 inh 98.9, SENP8 block-2 93.5, SENP6 block 100.8 | SENP8 confirm 98.1 | SENP6 confirm 99.2 | SENP7 conf 103.1 | Casp3 select 97.9 | Luc interf 97.6
CCOC(=O)C(C)Oc1ccc(NC(=O)C(Cl)Cl)cc1 (stereo unspecified)	none
CCOC(=O)C1CCN(C(=O)Cn2nc(CC)n3cccc3c2=O)CC1	none
Cc1cc(C)n2cc(COc3ccc4ccccc4c3)nc2n1	none

Screening results as filed in PubChem BioAssay.
